Source: PubChem BioAssay (several laboratories)
STAT3 blocker: STAT3 signaling inhibition; U3A cells, IL-6 STAT3-luciferase reporter, luminescence; host cell line lacks STAT1; inhibition, % at 5.5 µM; hit rate 0.89% among 190,000;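 active = inhibition above the mean inhibition across all screened compounds plus 3 SD, cut at about 44% in these data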;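 note: 0% = DMSO only wells and 100% = 100 µM nifuroxazide control wells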
STAT1 activator: increases IFN-gamma driven STAT1 reporter signal. NIH 3T3 STAT1-luciferase reporter, luminescence; 100% = IFN-gamma alone, no compound. activation (% of control), % at 5.5 µM. hit rate 2.6% among 200,000;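 active = activation above the screen-wide mean activation plus 3 SD, cut at about 130% in these data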;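 note: raw ratio to IFN-gamma control signal so 100% means no change and 0% no light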
NF-kB expr up: compounds increasing NF-kB expression in human neuronal cells; NF-kB reporter expression; hits give high values; fold change at 12.5 µM; hit rate 1.6% among 190,000; AID 1239; in the data active = fold change above about 3.3
STAT1 blocker: reduces IFN-gamma driven STAT1 reporter signal. NIH 3T3 STAT1-luciferase reporter, luminescence. inhibition, % at 5.5 µM. hit rate 0.35% among 200,000. AID 920;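 active = inhibition above a set limit, the mean inhibition across all tested compounds plus 3 SD, cut at about 34% in these data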;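 note: 0% = IFN-gamma with DMSO and 100% = IFN-gamma with 300 µM nifuroxazide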
APP 5'UTR act: activates APP 5'UTR luciferase reporter; SH-SY5Y APP 5'UTR luciferase reporter, luminescence; zero percent = DMSO vehicle wells; activation, % at 2 µM; hit rate 1% among 190,000;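 active = activation above a set limit, based on mean plus 3 SD of controls, cut at about 140% in these data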
STAT3 act: STAT3 signaling activation. activation (% of control), % at 5.6 µM. hit rate 0.91% among 190,000. U3A cells, IL-6 STAT3-luciferase reporter, luminescence; 100% = signal with IL-6 EC80 alone;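 active = activation above the screen-wide mean of compound activation plus 3 SD, cut at about 130% in these data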;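 note: 0% = background luminescence of wells with medium and substrate only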
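system = STAT3-luciferase reporter U3A cells | reagent = IL-6 stimulus at 33 ng/mL final | timing = 1 h compound pre-exposure, 6 h IL-6 stimulation, 37 °C | measured by = luminescence | evaluation = % activation versus median of IL-6-stimulated wells | control set = IL-6-only wells as 100% reference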
Active calls of the source: *; · = no result shown. In the library only some 4.9% were active in any assay of this set; here they are far more common.

SMILES	STAT3 blocker	STAT1 activator	NF-kB expr up	STAT1 blocker	APP 5'UTR act	STAT3 act
CN(C)c1ccc(NC(=S)c2ccccn2)cc1	97.9*	39.6	1.65	68.3*	58.3	15.8
CCn1c(=O)n(CC)c2cc([N+](=O)[O-])ccc21	21.7	91.8	1.1	8.9	10.7	84.4
CCCCCCOC(=O)Sc1nc2ccccc2o1	13.2	107.5	4.06*	-1.7	11.0	89.8
CCOC(=O)c1ccc(NC(=O)c2ccccc2N(C)S(=O)(=O)c2ccccc2)cc1	5.1	91.3	1.19	9.6	-4.5	91.7
CC(Cc1ccccn1)NC(=O)CCc1nnc(C2CCCCC2)o1 (centres undefined)	7.7	107.6	1.18	-9.3	5.4	103.5
Cc1ccccc1C(=O)Nc1nnc(-c2ccco2)s1	68.9*	58.6	3.72*	44.4*	140.8*	41.9
O=C(c1ccccc1)c1cccc(NC(=O)c2ccco2)c1	1.5	129.4*	1.86	-32.0	39.3	101.0
Cc1ccc(NC(=S)c2nc3ccccc3[nH]2)cc1	36.6	119.3	4.47*	-21.4	193.0*	77.6
O=c1c(Cl)c(N2CCN(c3ccc(F)cc3)CC2)cnn1-c1nc2ccccc2s1	0.0	140.4*	1.54	-44.8	91.3	102.7
COc1ccc(C(=O)CN2C(=O)NC3(CCCCC3)C2=O)cc1OC	6.6	98.3	0.95	1.5	0.3	97.8
[O-]/[N+](=C\c1ccncc1)c1ccc(Br)cc1	2.5	122.2	4.52*	-24.4	95.1	101.1
CC(=O)N=C(N)Sc1nc2ccccc2[nH]1	0.5	134.5*	2.7	-37.4	63.2	101.8
CCCOc1ccc(OCCn2nc(C(=O)O)c3ccccc3c2=O)cc1	1.1	124.3	1.17	-27.9	19.1	100.2
COc1ccc(-c2nc(C(F)(F)F)c(OC)o2)cc1OC	9.1	98.7	1.12	1.4	-18.2	92.5
Cc1cc(C(=O)COC(=O)c2cccnc2Cl)c(C)n1CC1CCCO1 (centres undefined)	87.7*	24.5	0.44	80.3*	132.4	25.2
O=C(COC(=O)c1ccc2ncsc2c1)Nc1ncc(Cl)cc1Cl	2.1	94.4	1.37	6.3	4.9	101.5
COC(=O)c1ccccc1NC(=O)N1CCN(Cc2ccco2)CC1	16.4	101.3	1	-1.2	-5.6	93.1
C=CCn1c(SCC(=O)NC2CCCCC2)nc2ccccc2c1=O	3.8	99.4	1.3	-0.7	3.0	103.5
O=C(COc1ccc(Br)cc1Cl)c1ccc[nH]1	4.2	136.8*	3	-42.4	57.8	106.0
CCn1c(COc2ccc(C)cc2)nnc1SCc1ccc(C#N)cc1	15.9	101.3	1.04	-1.4	-8.6	90.0
O=C(O)c1ccc(/C=N/Nc2ccc(F)cc2F)cc1	-19.1	114.8	12.4*	-16.5	169.6*	117.7
COc1ccccc1Nc1ncc(-c2cccs2)s1	-61.0	136.3*	5.13*	-39.9	8.6	156.5*
Cn1ncc2c(Nc3ccc4ccccc4c3)ncnc21	1.5	145.1*	2.51	-49.7	80.7	103.0
COc1cc(C(=O)NCc2ccc(-c3nc4ccccc4s3)cc2)cc(OC)c1OC	-1.4	141.2*	1.63	-45.6	33.4	103.9
CCSc1nnc(NC(=O)c2ccc3c(c2)OCO3)s1	18.8	118.5	3.35*	-20.0	53.0	86.6
SMILES	STAT3 blocker	STAT1 activator	NF-kB expr up	STAT1 blocker	APP 5'UTR act	STAT3 act
O=C(N/N=C/c1ccc2c(c1)OCO2)c1ccc(Br)o1	-19.0	142.4*	3.53*	-46.5	50.7	111.2
O=C(N1CCCC1)C12CCC3CC(CC(C3)C1)C2	7.3	104.6	1	-2.9	1.6	93.9
Cc1cccc(N2CCN(C(=S)Nc3ccc4nc5n(c(=O)c4c3)CCCCC5)CC2)c1C	9.4	102.9	1.37	-4.7	10.4	95.7
CCOc1cc(C2NN=C(c3ccccc3)S2)ccc1OCc1ccc(F)cc1 (centres undefined)	6.6	132.9*	4.46*	-35.7	97.2	94.7
Cc1ccc(C(=O)Nc2nc(=O)n(C(=O)c3ccccc3Cl)s2)cc1	-18.6	141.0*	1.16	-44.3	24.6	121.9
N/C(=N\OC(=O)c1cccc(Cl)c1)c1ccncc1	20.8	141.3*	1.12	-47.0	79.5	84.1
O=C(C1CC(c2ccc(F)cc2)=NO1)N1CCCCC1 (centres undefined)	9.8	131.6*	2.15	-34.5	66.5	96.5
O=C(NCCSCc1ccccc1)c1ccc(F)cc1	7.5	95.3	1.5	5.3	-2.4	94.5
COc1cc(CC(=O)OCC(=O)Nc2ccc(S(=O)(=O)N3CCCC3)cc2)cc(OC)c1OC	0.4	100.5	1.31	-0.6	18.5	106.2
